A short description of data set [1]: Protein binding in human plasma assessed as unbound fraction. In kind it is ADME, cell-free.
Data set [2] concerns the target T1, Nuclear receptor ROR-alpha (Homo sapiens) (UniProt P35398).
T1 sequence (whole entry): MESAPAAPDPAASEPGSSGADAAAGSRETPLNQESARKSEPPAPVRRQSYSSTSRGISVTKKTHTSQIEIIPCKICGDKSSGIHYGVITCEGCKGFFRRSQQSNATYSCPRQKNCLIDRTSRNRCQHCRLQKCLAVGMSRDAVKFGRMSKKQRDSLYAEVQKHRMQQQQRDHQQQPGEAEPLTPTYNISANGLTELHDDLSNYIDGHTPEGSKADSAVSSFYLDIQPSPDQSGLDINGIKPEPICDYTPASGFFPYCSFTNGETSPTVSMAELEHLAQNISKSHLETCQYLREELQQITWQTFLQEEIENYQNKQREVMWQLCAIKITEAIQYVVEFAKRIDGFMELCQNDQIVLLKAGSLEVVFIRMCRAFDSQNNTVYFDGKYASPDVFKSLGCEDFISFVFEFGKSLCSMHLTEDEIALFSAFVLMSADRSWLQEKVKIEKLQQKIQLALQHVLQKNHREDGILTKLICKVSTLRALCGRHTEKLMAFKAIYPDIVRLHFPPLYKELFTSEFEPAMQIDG
In words: Inverse agonist activity at GAL4-fused RORalpha LBD (272 to 556 residues) (unknown origin) expressed in human Jurkat cells measured after 18 hrs by native IL17 promoter driven steady-glo luciferase assay. In kind it is cell-based.

In data set [3] the target is T2, Nuclear receptor ROR-beta (Homo sapiens) (UniProt Q92753).
T2 sequence (whole entry): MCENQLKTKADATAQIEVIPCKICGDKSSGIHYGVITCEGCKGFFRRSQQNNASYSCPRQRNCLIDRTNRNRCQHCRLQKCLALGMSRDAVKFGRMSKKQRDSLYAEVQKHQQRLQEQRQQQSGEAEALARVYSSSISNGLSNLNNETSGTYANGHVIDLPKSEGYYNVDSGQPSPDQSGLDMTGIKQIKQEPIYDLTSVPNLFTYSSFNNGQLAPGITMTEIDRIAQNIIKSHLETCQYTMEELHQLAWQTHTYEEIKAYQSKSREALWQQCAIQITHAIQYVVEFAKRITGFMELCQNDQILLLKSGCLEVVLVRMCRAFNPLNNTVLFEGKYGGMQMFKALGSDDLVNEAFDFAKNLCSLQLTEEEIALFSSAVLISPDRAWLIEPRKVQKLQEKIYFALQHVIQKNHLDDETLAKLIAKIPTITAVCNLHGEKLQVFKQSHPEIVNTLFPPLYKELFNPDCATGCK
The experiment in a line: Inverse agonist activity at GAL4-fused RORbeta LBD (200 to 559 residues) (unknown origin) expressed in human Jurkat cells measured after 18 hrs by native IL17 promoter driven steady-glo luciferase assay. In kind it is cell-based.

In another data set the target is Cytochrome P450 2D6 (Homo sapiens, UniProt P10635). The experiment in a line: Inhibition of CYP2D6 (unknown origin). In kind it is ADME.
The next data set concerns the target T3, Cytochrome P450 2C8 (Homo sapiens, UniProt P10632).
T3 sequence (P10632 whole entry): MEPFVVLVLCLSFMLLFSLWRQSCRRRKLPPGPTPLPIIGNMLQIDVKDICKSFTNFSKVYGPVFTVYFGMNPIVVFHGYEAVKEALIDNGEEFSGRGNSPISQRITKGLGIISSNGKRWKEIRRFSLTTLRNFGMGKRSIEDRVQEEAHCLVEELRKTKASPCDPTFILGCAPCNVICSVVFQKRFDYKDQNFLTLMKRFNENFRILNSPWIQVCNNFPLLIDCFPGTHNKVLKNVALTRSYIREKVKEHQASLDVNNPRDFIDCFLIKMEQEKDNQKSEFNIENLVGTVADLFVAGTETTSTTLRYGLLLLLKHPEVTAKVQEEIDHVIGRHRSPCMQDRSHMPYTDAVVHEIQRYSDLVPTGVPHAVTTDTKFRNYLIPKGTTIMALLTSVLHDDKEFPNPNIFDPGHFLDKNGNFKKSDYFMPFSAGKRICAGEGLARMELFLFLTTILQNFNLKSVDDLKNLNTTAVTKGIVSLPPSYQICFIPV
The experiment in a line: Inhibition of CYP2C8 (unknown origin). In kind it is ADME.

Data set [4] in a line: AUC in Balb/c mouse at 2 mg/kg, iv. In kind it is ADME, organism-based. The settings on record: in vivo. The procedure, abridged:
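Balb/c mice given a single intravenous dose of 2 mg/kg or an oral dose of 10 mg/kg. Plasma exposure was followed to derive Cmax, Tmax, AUC, t1/2, clearance, Vss and oral bioavailability (F).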

In data set [5] the test system is Mus musculus. In words: Inhibition of IL2/IL23-induced GM-CSF production in po bid dosed C57BL/6 mouse treated 30 mins prior to 24 hrs IL2 challenge followed by IL2/IL23 addition at 0,7 and 23 hrs measured after 7 hrs post last IL2/IL23 challenge. In kind it is functional, organism-based. In short, it runs like this: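 Naive mice were challenged three times with IL-2 plus IL-23 (first at 0 and 7 h) and dosed orally bid at 5, 15 or 50 mg/kg. Serum cytokines were measured 7 h after the final IL-2/IL-23 administration. An anti-IL-23 antibody served as positive control.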

The subject of data set [6] is Mus musculus. The experiment in a line: Protection against IL23-induced acanthosis C57BL/6 mouse model of psoriasis assessed as reduction in ear swelling at 10 to 50 mg/kg, po bid for 10 days treated 2 hrs prior to IL23 challenge every other day for 10 days measured on day 11. In kind it is functional, organism-based.

SMILES strings stand for the structures. Activity calls are given as the source filed them. The calls are words filed in the database; no cut-off is given here. Some results are limits rather than exact numbers.

Sequence of Cytochrome P450 2D6 (P10635 whole entry): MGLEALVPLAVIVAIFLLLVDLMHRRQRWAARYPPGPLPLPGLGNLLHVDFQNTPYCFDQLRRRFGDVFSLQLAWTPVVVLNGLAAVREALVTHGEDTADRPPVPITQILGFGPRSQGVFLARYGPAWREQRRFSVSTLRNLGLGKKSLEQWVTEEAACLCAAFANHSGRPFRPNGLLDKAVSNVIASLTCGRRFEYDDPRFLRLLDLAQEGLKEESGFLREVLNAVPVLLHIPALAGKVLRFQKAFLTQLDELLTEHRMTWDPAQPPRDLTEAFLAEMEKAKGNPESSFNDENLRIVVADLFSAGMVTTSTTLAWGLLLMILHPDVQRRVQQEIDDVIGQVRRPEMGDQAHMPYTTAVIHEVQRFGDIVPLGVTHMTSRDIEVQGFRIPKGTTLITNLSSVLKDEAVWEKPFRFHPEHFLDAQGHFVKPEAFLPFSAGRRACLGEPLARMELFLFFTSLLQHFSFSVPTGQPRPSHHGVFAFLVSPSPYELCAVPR

`O=C(O)[C@H]1CC[C@H](C(=O)N2CC[C@](c3ccc(C(F)(C(F)(F)F)C(F)(F)F)cc3)(S(=O)(=O)c3ccc(F)cc3)C2)CC1`: in data set [1], the unbound share (fraction unbound) – broadly, free concentration divided by total concentration – was 0.037. The outcome in data set [2] and in data set [3] was inactive. Besides, the IC50 – broadly, the midpoint of a concentration-inhibition curve – was more than 20000 nM at Cytochrome P450 2D6 and 680 nM against Cytochrome P450 2C8. The exposure (AUC) (usually concentration integrated over time) in data set [4] came to 7.4 µM·h. Further, the inhibition result in the data set on Mus musculus [5] was “Dose-dependent effect”. Moreover, the result in the data set with Mus musculus [6] was Active.

(Values after ChEMBL document CHEMBL4339200, “Structure-based Discovery of Phenyl (3-Phenylpyrrolidin-3-yl)sulfones as Selective, Orally Active RORγt Inverse Agonists” (ACS Med Chem Lett, 2019).)
